# ChEMBL document CHEMBL5108039, “Piperazine tethered bergenin heterocyclic hybrids: design, synthesis, anticancer activity, and molecular docking studies” (RSC Med Chem, 2022)
# Activity calls are given as the source filed them. The calls are words filed in the database; no cut-off is given here.
# Columns and labels:
# SCC-9 [1] = assay: Induction of apoptosis in human SCC-9 cells assessed as late apoptotic cells at 16.2 uM incubated for 24 hrs by Annexin V-FITC/PI staining based flow cytometric analysis (reference value: 1.4 %); format: functional
# SCC-9 [2] = assay: Cell cycle arrest in human SCC-9 cells assessed as accumulation at G2/M phase at 32.4 uM incubated for 24 hrs by flow cytometry (reference value: 14.2 %); format: functional
# SCC-9 [3] = assay: Induction of apoptosis in human SCC-9 cells assessed as downregulation of Nanog gene expression at 16 uM by qRT-PCR analysis; format: functional, cell-based
# MCF7 = assay: Cytotoxicity against human MCF7 cells assessed as cell growth inhibition; format: functional, cell-based
# How it was run: (§1)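 Compounds were dissolved in sterile DMSO as 10 mg ml−1 stocks and tested for in vitro growth inhibition of human cancer cell lines. Doxorubicin was the standard drug and DMSO (0.01%) the vehicle control. IC50 values are reported as means.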
# CAL-27 [4] = assay: Induction of apoptosis in human CAL-27 cells assessed as necrotic cells at 16 uM incubated for 24 hrs by Annexin V-FITC/PI staining based flow cytometric analysis (reference value: 0.0 %); format: functional
# How it was run: (§2)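 CAL27 cells were treated with vehicle, doxorubicin or test compounds at 10–63 μM, and apoptosis was assessed by annexin V–FITC/PI staining with flow cytometry. Cells were scored as live, early apoptotic, late apoptotic or necrotic. The vehicle was DMSO (0.01%).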
# SCC-9 [5] = assay: Cell cycle arrest in human SCC-9 cells assessed as accumulation at G2/M phase at 16.2 uM incubated for 24 hrs by flow cytometry (reference value: 14.2 %); format: functional
# CAL-27 [6] = assay: Induction of apoptosis in human CAL-27 cells assessed as live cells at 32 uM incubated for 24 hrs by Annexin V-FITC/PI staining based flow cytometric analysis (reference value: 99.8 %); format: functional; how it was run: as §2
# CAL-27 [7] = assay: Induction of apoptosis in human CAL-27 cells assessed as early apoptotic cells at 32 uM incubated for 24 hrs by Annexin V-FITC/PI staining based flow cytometric analysis (reference value: 0.1 %); format: functional; how it was run: as §2
# SCC-9 [8] = assay: Induction of apoptosis in human SCC-9 cells assessed as upregulation of E-cad gene expression at 32 uM by qRT-PCR analysis; format: functional, cell-based
# SCC-9 [9] = assay: Induction of apoptosis in human SCC-9 cells assessed as downregulation of vimentin gene expression at 16 uM by qRT-PCR analysis; format: functional, cell-based
# CAL-27 [10] = assay: Induction of apoptosis in human CAL-27 cells assessed as late apoptotic cells at 16 uM incubated for 24 hrs by Annexin V-FITC/PI staining based flow cytometric analysis (reference value: 0.1 %); format: functional; how it was run: as §2
# SCC-9 [11] = assay: Induction of apoptosis in human SCC-9 cells assessed as live cells at 16.2 uM incubated for 24 hrs by Annexin V-FITC/PI staining based flow cytometric analysis (reference value: 95.7 %); format: functional
# SCC-9 [12] = assay: Induction of apoptosis in human SCC-9 cells assessed as downregulation of Nanog gene expression at 32 uM by qRT-PCR analysis; format: functional, cell-based
# CAL-27 [13] = assay: Induction of apoptosis in human CAL-27 cells assessed as early apoptotic cells at 16 uM incubated for 24 hrs by Annexin V-FITC/PI staining based flow cytometric analysis (reference value: 0.1 %); format: functional; how it was run: as §2
# CAL-27 [14] = assay: Induction of apoptosis in human CAL-27 cells assessed as downregulation of Nanog gene expression at 32 uM by qRT-PCR analysis; format: functional, cell-based
# How it was run: (§3)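 CAL27 cells were treated with test compounds at several concentrations. Relative expression of vimentin, E-cad, Nanog, Oct-4, Bax and BcL-2 was measured by qRT-PCR against vehicle-treated control cells.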
# SCC-9 [15] = assay: Induction of apoptosis in human SCC-9 cells assessed as necrotic cells at 16.2 uM incubated for 24 hrs by Annexin V-FITC/PI staining based flow cytometric analysis (reference value: 0.1 %); format: functional
# SCC-9 [16] = assay: Cytotoxicity against human SCC-9 cells assessed as cell growth inhibition; format: functional, cell-based; how it was run: as §1
# CAL-27 [17] = assay: Cytotoxicity against human CAL-27 cells assessed as cell growth inhibition; format: functional, cell-based; how it was run: as §1
# SCC-9 [18] = assay: Induction of apoptosis in human SCC-9 cells assessed as necrotic cells at 32.4 uM incubated for 24 hrs by Annexin V-FITC/PI staining based flow cytometric analysis (reference value: 0.1 %); format: functional
# CAL-27 [19] = assay: Cell cycle arrest in human CAL-27 cells assessed as accumulation at G2/M phase at 16 uM incubated for 24 hrs by flow cytometry (reference value: 11.9 %); format: functional
# SCC-9 [20] = assay: Induction of apoptosis in human SCC-9 cells assessed as late apoptotic cells at 32.4 uM incubated for 24 hrs by Annexin V-FITC/PI staining based flow cytometric analysis (reference value: 1.4 %); format: functional
# CAL-27 [21] = assay: Induction of apoptosis in human CAL-27 cells assessed as late apoptotic cells at 32 uM incubated for 24 hrs by Annexin V-FITC/PI staining based flow cytometric analysis (reference value: 0.1 %); format: functional; how it was run: as §2
# SCC-9 [22] = assay: Induction of apoptosis in human SCC-9 cells assessed as live cells at 32.4 uM incubated for 24 hrs by Annexin V-FITC/PI staining based flow cytometric analysis (reference value: 95.7 %); format: functional
# SCC-9 [23] = assay: Induction of apoptosis in human SCC-9 cells assessed as downregulation of Oct-4 gene expression at 32 uM by qRT-PCR analysis; format: functional, cell-based
# [24] = Cytotoxicity against human BEAS-2B cells assessed as cell growth inhibition; format: toxicity, cell-based
# How it was run: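 Compounds were dissolved in sterile DMSO as 10 mg ml−1 stocks and tested in vitro for cytotoxicity in a cell-line panel, with DMSO (0.01%) as vehicle control and doxorubicin as standard. Mean IC50 values were reported, and the normal lung epithelial cells were tested up to 100 μM.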
# CAL-27 [25] = assay: Induction of apoptosis in human CAL-27 cells assessed as downregulation of vimentin gene expression at 32 uM by qRT-PCR analysis; format: functional, cell-based; how it was run: as §3
# SCC-9 [26] = assay: Induction of apoptosis in human SCC-9 cells assessed as early apoptotic cells at 32.4 uM incubated for 24 hrs by Annexin V-FITC/PI staining based flow cytometric analysis (reference value: 2.8 %); format: functional
# CAL-27 [27] = assay: Cell cycle arrest in human CAL-27 cells assessed as accumulation at G2/M phase at 32 uM incubated for 24 hrs by flow cytometry (reference value: 11.9 %); format: functional
# CAL-27 [28] = assay: Induction of apoptosis in human CAL-27 cells assessed as downregulation of BcL-2 gene expression at 16 uM by qRT-PCR analysis; format: functional, cell-based; how it was run: as §3
# CAL-27 [29] = assay: Cell cycle arrest in human CAL-27 cells assessed as accumulation at G0/G1 phase at 16 uM incubated for 24 hrs by flow cytometry (reference value: 77.6 %); format: functional
# SCC-9 [30] = assay: Induction of apoptosis in human SCC-9 cells assessed as downregulation of BcL-2 gene expression at 32 uM by qRT-PCR analysis; format: functional, cell-based
# SCC-9 [31] = assay: Induction of apoptosis in human SCC-9 cells assessed as upregulation of Bax gene expression at 16 uM by qRT-PCR analysis; format: functional, cell-based
# CAL-27 [32] = assay: Induction of apoptosis in human CAL-27 cells assessed as downregulation of BcL-2 gene expression at 32 uM by qRT-PCR analysis; format: functional, cell-based; how it was run: as §3
# SCC-9 [33] = assay: Cell cycle arrest in human SCC-9 cells assessed as accumulation at S phase at 16.2 uM incubated for 24 hrs by flow cytometry (reference value: 14.4 %); format: functional
structure (smiles),measurement,setting,value
COc1ccc(-c2csc(NC(=O)CN3CCN(Cc4c(O)c(OC)c(O)c5c4C(=O)OC4C5O[C@H](CO)[C@@H](O)[C@@H]4O)CC3)n2)cc1 (some centres undefined),Activity,SCC-9 [1],40.8%
same,Activity,SCC-9 [2],10.5%
same,Activity,SCC-9 [3],Active
same,IC50,MCF7,> 100 µM
same,Activity,CAL-27 [4],0.9%
same,Activity,SCC-9 [5],10.6%
same,Activity,CAL-27 [6],91%
same,Activity,CAL-27 [7],2.8%
same,Activity,SCC-9 [8],Active
same,Activity,SCC-9 [9],Active
same,Activity,CAL-27 [10],2%
same,Activity,SCC-9 [11],44.2%
same,Activity,SCC-9 [12],Active
same,Activity,CAL-27 [13],2.7%
same,Activity,CAL-27 [14],Active
same,Activity,SCC-9 [15],9.2%
same,IC50,SCC-9 [16],32.4 µM
same,IC50,CAL-27 [17],16 µM
same,Activity,SCC-9 [18],33.8%
same,Activity,CAL-27 [19],12.3%
same,Activity,SCC-9 [20],17.5%
same,Activity,CAL-27 [21],4.3%
same,Activity,SCC-9 [22],42.8%
same,Activity,SCC-9 [23],Active
same,IC50,[24],> 100 µM
same,Activity,CAL-27 [25],Active
same,Activity,SCC-9 [26],5.9%
same,Activity,CAL-27 [27],9.4%
same,Activity,CAL-27 [28],Active
same,Activity,CAL-27 [29],85.5%
same,Activity,SCC-9 [30],Active
same,Activity,SCC-9 [31],Active
same,Activity,CAL-27 [32],Active
same,Activity,SCC-9 [33],16%
